Source: ChEMBL document CHEMBL1143387, “Synthesis of 18F-labelled 2-(4'-fluorophenyl)-1,3-benzothiazole and evaluation as amyloid imaging agent in comparison with [11C]PIB” (Bioorg Med Chem Lett, 2009)

Columns and labels:
[1] = system: Liver; test: Biodistribution in NMRI mouse liver at 3.7 MBq/mL after 2 mins by gamma counter; format: ADME, organism-based; conditions: in vivo
Procedure, shortened: (§1)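 Male NMRI mice (30–40 g), anaesthetised by ip Hypnorm (0.1 ml), given 0.1 ml diluted tracer via tail vein (ethanol ≤10%, THF ≤0.02%). Killed by decapitation at 2 or 60 min pi, n = 4 per time point. Blood and organs dissected and weighed, radioactivity gamma-counted with background correction. Reported as % ID or % ID/g; total blood activity assumes blood mass 7% of body mass.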

[2] = system: Lung; test: Biodistribution in NMRI mouse lungs assessed per gram of tissue at 3.7 MBq/mL after 2 mins by gamma counter; format: ADME, organism-based; conditions: in vivo; procedure, shortened: as §1
[3] = system: Liver; test: Biodistribution in NMRI mouse liver at 3.7 MBq/mL after 60 mins by gamma counter; format: ADME, organism-based; conditions: in vivo, 1 h; procedure, shortened: as §1
[4] = system: Kidney; test: Biodistribution in NMRI mouse kidneys assessed per gram of tissue at 3.7 MBq/mL after 60 mins by gamma counter; format: ADME, organism-based; conditions: in vivo, 1 h; procedure, shortened: as §1
[5] = system: Cerebellum; test: Biodistribution in NMRI mouse cerebellum assessed per gram of tissue at 3.7 MBq/mL after 60 mins by gamma counter; format: ADME, organism-based; conditions: in vivo, 1 h; procedure, shortened: as §1
[6] = Biodistribution in NMRI mouse cerebrum at 3.7 MBq/mL after 60 mins by gamma counter; format: ADME, organism-based; conditions: in vivo, 1 h; procedure, shortened: as §1
[7] = Biodistribution in NMRI mouse liver/gallbladder at 3.7 MBq/mL after 2 mins by gamma counter; format: ADME, organism-based; conditions: in vivo; procedure, shortened: as §1
[8] = system: Kidney; test: Biodistribution in NMRI mouse kidneys at 3.7 MBq/mL after 2 mins by gamma counter; format: ADME, organism-based; conditions: in vivo; procedure, shortened: as §1
[9] = system: Cerebellum; test: Biodistribution in NMRI mouse cerebellum assessed per gram of tissue at 3.7 MBq/mL after 2 mins by gamma counter; format: ADME, organism-based; conditions: in vivo; procedure, shortened: as §1
[10] = system: Liver; test: Biodistribution in NMRI mouse liver assessed per gram of tissue at 3.7 MBq/mL after 2 mins by gamma counter; format: ADME, organism-based; conditions: in vivo; procedure, shortened: as §1
[11] = Partition coefficient, log P at pH 7.4; format: physicochemical; conditions: octanol/water
[12] = Biodistribution in NMRI mouse cerebrum assessed per gram of tissue at 3.7 MBq/mL after 2 mins by gamma counter; format: ADME, organism-based; conditions: in vivo; procedure, shortened: as §1
[13] = system: Lung; test: Biodistribution in NMRI mouse lungs at 3.7 MBq/mL after 60 mins by gamma counter; format: ADME, organism-based; conditions: in vivo, 1 h; procedure, shortened: as §1
[14] = system: Blood; test: Biodistribution in NMRI mouse blood at 3.7 MBq/mL after 60 mins by gamma counter; format: ADME, organism-based; conditions: in vivo, 1 h; procedure, shortened: as §1
[15] = system: Lung; test: Biodistribution in NMRI mouse lungs assessed per gram of tissue at 3.7 MBq/mL after 60 mins by gamma counter; format: ADME, organism-based; conditions: in vivo, 1 h; procedure, shortened: as §1
[16] = Biodistribution in NMRI mouse urine at 3.7 MBq/mL after 2 mins by gamma counter; format: ADME, organism-based; conditions: in vivo; procedure, shortened: as §1
[17] = system: Blood; test: Biodistribution in NMRI mouse blood assessed per gram of tissue at 3.7 MBq/mL after 2 mins by gamma counter; format: ADME, organism-based; conditions: in vivo; procedure, shortened: as §1
[18] = Biodistribution in NMRI mouse liver/gallbladder at 3.7 MBq/mL after 60 mins by gamma counter; format: ADME, organism-based; conditions: in vivo, 1 h; procedure, shortened: as §1
[19] = system: Liver; test: Biodistribution in NMRI mouse liver assessed per gram of tissue at 3.7 MBq/mL after 60 mins by gamma counter; format: ADME, organism-based; conditions: in vivo, 1 h; procedure, shortened: as §1
[20] = system: Blood; test: Biodistribution in NMRI mouse blood assessed per gram of tissue at 3.7 MBq/mL after 60 mins by gamma counter; format: ADME, organism-based; conditions: in vivo, 1 h; procedure, shortened: as §1
[21] = system: Lung; test: Biodistribution in NMRI mouse lungs at 3.7 MBq/mL after 2 mins by gamma counter; format: ADME, organism-based; conditions: in vivo; procedure, shortened: as §1
[22] = system: Blood; test: Biodistribution in NMRI mouse blood at 3.7 MBq/mL after 2 mins by gamma counter; format: ADME, organism-based; conditions: in vivo; procedure, shortened: as §1
[23] = Biodistribution in NMRI mouse cerebrum assessed per gram of tissue at 3.7 MBq/mL after 60 mins by gamma counter; format: ADME, organism-based; conditions: in vivo, 1 h; procedure, shortened: as §1
[24] = system: Kidney; test: Biodistribution in NMRI mouse kidneys at 3.7 MBq/mL after 60 mins by gamma counter; format: ADME, organism-based; conditions: in vivo, 1 h; procedure, shortened: as §1
[25] = system: Intestine; test: Biodistribution in NMRI mouse intestine at 3.7 MBq/mL after 2 mins by gamma counter; format: ADME, organism-based; conditions: in vivo; procedure, shortened: as §1
[26] = system: Cerebellum; test: Biodistribution in NMRI mouse cerebellum at 3.7 MBq/mL after 2 mins by gamma counter; format: ADME, organism-based; conditions: in vivo; procedure, shortened: as §1
[27] = system: Kidney; test: Biodistribution in NMRI mouse kidneys assessed per gram of tissue at 3.7 MBq/mL after 2 mins by gamma counter; format: ADME, organism-based; conditions: in vivo; procedure, shortened: as §1
[28] = Biodistribution in NMRI mouse urine at 3.7 MBq/mL after 60 mins by gamma counter; format: ADME, organism-based; conditions: in vivo, 1 h; procedure, shortened: as §1
[29] = system: Cerebellum; test: Biodistribution in NMRI mouse cerebellum at 3.7 MBq/mL after 60 mins by gamma counter; format: ADME, organism-based; conditions: in vivo, 1 h; procedure, shortened: as §1
[30] = Biodistribution in NMRI mouse cerebrum at 3.7 MBq/mL after 2 mins by gamma counter; format: ADME, organism-based; conditions: in vivo; procedure, shortened: as §1

Q: For [18F]c1ccc(-c2nc3ccccc3s2)cc1, which Activity [1] is on record?
A: 21.8 %ID

Q: And the Activity [2]?
A: 13.8 % ID/g

Q: And the Activity [3]?
A: 11.7 %ID

Q: And the Activity [4]?
A: 8.2 % ID/g

Q: And the Activity [5]?
A: 0.21 % ID/g

Q: What about the Activity [6] of the same compound?
A: 0.07 %ID

Q: And the Activity [7]?
A: 30.3 %ID

Q: What about the Activity [8] of the same compound?
A: 11.4 %ID

Q: And the Activity [9]?
A: 3.35 % ID/g

Q: And the Activity [10]?
A: 10.2 % ID/g

Q: What about the logD [11] of the same compound?
A: 2.86

Q: And the Activity [12]?
A: 3.2 % ID/g

Q: What about the Activity [13] of the same compound?
A: 0.4 %ID

Q: What about the Activity [14] of the same compound?
A: 1.8 %ID

Q: What about the Activity [15] of the same compound?
A: 1.5 % ID/g

Q: And the Activity [16]?
A: 0.6 %ID

Q: And the Activity [17]?
A: 2.9 % ID/g

Q: What about the Activity [18] of the same compound?
A: 49.4 %ID

Q: What about the Activity [19] of the same compound?
A: 5.3 % ID/g

Q: What about the Activity [20] of the same compound?
A: 0.6 % ID/g

Q: And the Activity [21]?
A: 3.9 %ID

Q: What about the Activity [22] of the same compound?
A: 7.8 %ID

Q: And the Activity [23]?
A: 0.21 % ID/g

Q: And the Activity [24]?
A: 5.9 %ID

Q: And the Activity [25]?
A: 8.5 %ID

Q: What about the Activity [26] of the same compound?
A: 0.33 %ID

Q: And the Activity [27]?
A: 17.9 % ID/g

Q: And the Activity [28]?
A: 15.5 %ID

Q: And the Activity [29]?
A: 0.02 %ID

Q: What about the Activity [30] of the same compound?
A: 1.03 %ID
